Columns and labels:
Vasopressin V1a receptor [1] = target: T1, Vasopressin V1a receptor (Homo sapiens, UniProt P37288); assay: Displacement of [3H]AVP from human V1a receptor expressed in […] cells assessed as dissociation constant by radioligand binding assay; format: cell-based, 1321N1
Summary of the method: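 Membranes from 1321N1 cells expressing human V1a or V2 receptor incubated with [3H]AVP and increasing test compound concentrations. Nonspecific binding defined with 2 µM arginine-vasopressin for both receptors. IC50 taken from sigmoidal fit of displacement curves, then converted to Ki by Cheng-Prusoff.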
Target sequence in this assay (P37288 whole entry): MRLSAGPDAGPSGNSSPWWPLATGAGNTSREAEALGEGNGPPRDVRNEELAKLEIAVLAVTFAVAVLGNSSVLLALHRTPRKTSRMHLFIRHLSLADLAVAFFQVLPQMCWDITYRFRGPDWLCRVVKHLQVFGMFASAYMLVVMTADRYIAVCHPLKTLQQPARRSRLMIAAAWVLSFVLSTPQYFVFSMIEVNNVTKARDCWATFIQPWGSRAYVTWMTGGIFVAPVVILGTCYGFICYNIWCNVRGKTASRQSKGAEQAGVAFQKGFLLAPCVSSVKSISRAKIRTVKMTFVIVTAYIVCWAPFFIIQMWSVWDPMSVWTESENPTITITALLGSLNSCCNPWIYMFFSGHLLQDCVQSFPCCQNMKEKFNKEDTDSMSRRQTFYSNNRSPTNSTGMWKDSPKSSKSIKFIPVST

in vitro [2] = details: NMRI, mouse
Vasopressin V1a receptor [3] = target: T1, Vasopressin V1a receptor; assay: Inhibition of human V1a receptor expressed in human 1321N1 cells assessed as decrease in Arg8-vasopressin-stimulated calcium flux by fluorometric calcium assay; format: functional, cell-based
Summary of the method: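 1321N1 cells expressing human V1a receptor stimulated with (Arg8)-vasopressin. Intracellular Ca2+ change measured. IC50 values averaged from at least three independent measurements.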
Target sequence in this assay (P37288 whole entry): as above

in vitro [4] = details: Wistar, rat
Vasopressin V2 receptor [5] = target: T2, Vasopressin V2 receptor (Homo sapiens, UniProt P30518); assay: Displacement of [3H]AVP from human V2a receptor expressed in 1132N1 cells assessed as dissociation constant by radioligand binding assay
T2 sequence (P30518 whole entry): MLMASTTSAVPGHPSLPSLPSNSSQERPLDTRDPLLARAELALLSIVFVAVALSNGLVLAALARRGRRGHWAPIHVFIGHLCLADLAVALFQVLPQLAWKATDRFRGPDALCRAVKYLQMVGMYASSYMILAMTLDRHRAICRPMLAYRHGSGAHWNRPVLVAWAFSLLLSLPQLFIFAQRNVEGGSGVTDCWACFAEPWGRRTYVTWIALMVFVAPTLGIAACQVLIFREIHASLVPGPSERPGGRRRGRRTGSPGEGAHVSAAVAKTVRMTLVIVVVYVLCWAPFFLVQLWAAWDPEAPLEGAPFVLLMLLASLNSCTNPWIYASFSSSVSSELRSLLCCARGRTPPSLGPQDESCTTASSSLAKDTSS

in vitro [6] = details: human
Mus musculus [7] = assay: Anti-depression activity in mouse assessed as inhibition of oxytocin-induced scratching at 30 mg/kg, po administered before oxytocin stimulation and measured after 1 hr
[8] = Apparent permeability across apical to basolateral side in vinblastine-treated human Caco-2 cells at 10 uM by HPLC-UV analysis
P-glycoprotein [9] = assay: Efflux ratio of Apparent permeability across apical to basolateral side in human Caco-2 cells expressing P-glycoprotein at 10 uM by HPLC-UV analysis
Vasopressin V1a receptor [10] = target: T1, Vasopressin V1a receptor; assay: Inhibition of human V1a receptor expressed in human 1321N1 cells assessed as decrease in Arg8-vasopressin-stimulated calcium flux at 10 uM by fluorometric calcium assay relative to control; format: functional, cell-based
Target sequence in this assay (P37288 whole entry, looked up): as the sequence (P37288 whole entry) above

Vasopressin V1a receptor [11] = target: T1, Vasopressin V1a receptor; assay: Displacement of [3H]AVP from human V1a receptor expressed in […] cells at 10 uM by radioligand binding assay relative to control; format: cell-based
Summary of the method: (§1)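 Membranes from 1321N1 cells expressing human V1a or V2 receptor incubated with [3H]AVP and single test concentration. Nonspecific binding defined with 2 µM arginine-vasopressin.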
Target sequence in this assay (P37288 whole entry, looked up): as the sequence (P37288 whole entry) above

[12] = Apparent permeability across apical to basolateral side in vinblastine-treated human Caco-2 cells at 1 uM by HPLC-UV analysis; format: ADME
Summary of the method: (§2)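 Bidirectional transport across VB-Caco-2 monolayers with test compound at 1 or 10 µM. Apparent permeability A→B reported, with PDR from the two directions.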

P-glycoprotein [13] = assay: Efflux ratio of Apparent permeability across apical to basolateral side in vinblastine-treated human Caco-2 cells expressing P-glycoprotein at 1 uM by HPLC-UV analysis; format: ADME; summary of the method: as §2
Mus musculus [14] = organism: Mus musculus; assay: animal or person; details: ip, 1 h, read-out: INH
Vasopressin V2 receptor [15] = target: T2, Vasopressin V2 receptor; assay: Displacement of [3H]AVP from human […] receptor expressed in […] cells at 1 uM by radioligand binding assay relative to control; format: cell-based; details: 1321N1; summary of the method: as §1

Ki (Vasopressin V1a receptor [1]) [nM]	microsomal CLint at 1 µM (in vitro [2]; liver microsomes) [µL/min/mg]	IC50 (Vasopressin V1a receptor [3]) [nM]	microsomal CLint at 1 µM (in vitro [4]; liver microsomes) [µL/min/mg]	microsomal CLint at 1 µM (in vitro [6]; liver microsomes) [µL/min/mg]	inhibition (Vasopressin V1a receptor [10]) [%]	SMILES	further results
0.8	94	1	124	7		Clc1ccc2c(c1)CCCc1nnc([C@H]3CC[C@H](Oc4ccccn4)CC3)n1-2	Ki (Vasopressin V2 receptor [5]): 560 nM; inhibition in vivo at 30 mg/kg (Mus musculus [7]): 94%
0.6	90	1.3	110	9		Brc1ccc2c(c1)CCCc1nnc([C@H]3CC[C@H](Oc4ccccn4)CC3)n1-2	Papp A→B at 10 µM [8]: 29 ×10⁻⁶ cm/s; efflux ratio at 10 µM (P-glycoprotein [9]): 0.9
5200					11	Clc1ccc2c(c1)nc1[nH]nc(C3CCN(c4ccccn4)CC3)n12	
					< 50	Cc1ccc(S(=O)(=O)N2CCC(c3nnc4n3-c3ccc(Cl)cc3CC4)CC2)cc1	inhibition (Vasopressin V1a receptor [11]; 1321N1, filed as antagonist): 42%
					< 50	NC1Cc2cc(Cl)ccc2-n2c1nnc2C1CCN(c2ccccn2)CC1 (configuration not stated)	inhibition (Vasopressin V1a receptor [11]; 1321N1): 34%
					< 50	Cc1nnc2n1-c1ccc(Cl)cc1CC2	inhibition (Vasopressin V1a receptor [11]; 1321N1): 9%
					8	Clc1ccc2nc3[nH]nc(C4CCN(c5ccccn5)CC4)n3c2c1	inhibition (Vasopressin V1a receptor [11]; 1321N1): 27%
15	170	252	163	31		CCc1ccc2c(c1)CCCc1nnc(C3CCN(c4ccccn4)CC3)n1-2	
2400					43	CC(=O)N1c2cc(Cl)ccc2-n2c(C3CCN(c4ccccn4)CC3)nnc2C1(C)C	
180					< 50	Clc1ccc2c(c1)C1CC1c1nnc([C@H]3CC[C@@H](Oc4ccccn4)CC3)n1-2 (some centres not stated)	
71	36	1400	32	0.3		Clc1ccc2c(c1)CCc1nnc(C3CCN(c4ccccn4)CC3)n1-2	Papp A→B at 10 µM [8]: 51 ×10⁻⁶ cm/s; efflux ratio at 10 µM (P-glycoprotein [9]): 0.8
					< 50	O=S(=O)(c1ccc(F)cc1)N1CCC(c2nnc3n2-c2ccc(Cl)cc2CC3)CC1	inhibition (Vasopressin V1a receptor [11]; 1321N1): 36%
1.4	132	260	404	80		O=C(C1CCN(c2ccccn2)CC1)N1CCNc2cc(Cl)ccc21	Papp A→B at 10 µM [8]: 48 ×10⁻⁶ cm/s; efflux ratio at 10 µM (P-glycoprotein [9]): 0.7
55		635				Cc1cc([C@H]2CC[C@H](c3nnc4n3-c3ccc(Cl)cc3[C@H]3C[C@@H]43)CC2)no1	
9	15	70	12	3		Clc1ccc2c(c1)CCc1nnc([C@H]3CC[C@H](Oc4ccccn4)CC3)n1-2	inhibition in vivo at 10 mg/kg (Mus musculus [14]): 66%; inhibition (Vasopressin V2 receptor [15]): 13%
260					< 50	Clc1ccc2c(c1)C1CC1c1nnc(C3CCN(c4ccccn4)CC3)n1-2 (configuration not stated)	
0.7	50	13	111	8		Brc1ccc2c(c1)CCCc1nnc(C3CCN(c4ccccn4)CC3)n1-2	Papp A→B at 10 µM [8]: 46 ×10⁻⁶ cm/s; efflux ratio at 10 µM (P-glycoprotein [9]): 0.8
13	13	100	13	0.3		Cc1cc([C@H]2CC[C@H](c3nnc4n3-c3ccc(Cl)cc3CC4)CC2)no1	inhibition in vivo at 10 mg/kg (Mus musculus [14]): 45%; inhibition (Vasopressin V2 receptor [15]): 9%
0.45	115	2.7	121	27		C#Cc1ccc2c(c1)CCCc1nnc(C3CCN(c4ccccn4)CC3)n1-2	

Ki (Vasopressin V1a receptor [1]) [nM]	microsomal CLint at 1 µM (in vitro [2]; liver microsomes) [µL/min/mg]	IC50 (Vasopressin V1a receptor [3]) [nM]	microsomal CLint at 1 µM (in vitro [4]; liver microsomes) [µL/min/mg]	microsomal CLint at 1 µM (in vitro [6]; liver microsomes) [µL/min/mg]	inhibition (Vasopressin V1a receptor [10]) [%]	SMILES	further results
570					< 50	Cc1cc([C@H]2CC[C@H](c3nnc4n3-c3ccc(Cl)cc3[C@@H]3C[C@H]43)CC2)no1	
28	373	220	72	81		COC(=O)CC1Cc2cc(Cl)ccc2-n2c1nnc2[C@H]1CC[C@H](Oc2ccccn2)CC1 (some centres not stated)	
0.7	38	2.2	83	1		Cc1cc([C@H]2CC[C@H](c3nnc4n3-c3ccc(Cl)cc3CCC4)CC2)no1	
2.3	188	20	231	8		c1ccc(O[C@H]2CC[C@H](c3nnc4n3-c3ccccc3CCC4)CC2)nc1	
1.4	116	3.2	196	19		Clc1ccc2c(c1)CCCc1nnc(C3CCN(c4ccccn4)CC3)n1-2	Papp A→B at 1 µM [12]: 37 ×10⁻⁶ cm/s; efflux ratio at 1 µM (P-glycoprotein [13]): 1.1
1.6	114	25	125	0.4		Cc1cc([C@H]2CC[C@H](c3nnc4n3-c3ccccc3CCC4)CC2)no1	
					< 50	Clc1ccc2c(c1)CCc1nnc(C3CCCCC3)n1-2	inhibition (Vasopressin V1a receptor [11]; 1321N1): 35%
0.6	36	1.7	76	3		Cc1cc([C@H]2CC[C@H](c3nnc4n3-c3ccc(Br)cc3CCC4)CC2)no1	
					< 50	CC(C)(C)OC(=O)N1CCC(c2nnc3n2-c2ccc(Cl)cc2CC3)CC1	inhibition (Vasopressin V1a receptor [11]; 1321N1): 37%
700	115		39	8	40	COc1nc2cc(Cl)ccc2n2c(C3CCN(c4ccccn4)CC3)nnc12	Papp A→B at 1 µM [12]: 28 ×10⁻⁶ cm/s; efflux ratio at 1 µM (P-glycoprotein [13]): 0.8
0.6	235	2.4	170	72		Cc1ccccc1N1CCN(C(=O)N2C[C@@H](C(=O)N3CCCC3)Cc3cc(Cl)ccc32)CC1	Papp A→B at 1 µM [12]: 10 ×10⁻⁶ cm/s; efflux ratio at 1 µM (P-glycoprotein [13]): 1.3
					< 50	Clc1ccc2c(c1)CCc1nnc(C3CCNCC3)n1-2	inhibition (Vasopressin V1a receptor [11]; 1321N1): 14%
800					28	CC1(C)Nc2cc(Cl)ccc2-n2c(C3CCN(c4ccccn4)CC3)nnc21	
15	163	117	130	12		c1ccc(N2CCC(c3nnc4n3-c3ccccc3CCC4)CC2)nc1	
100	3	500	1	0.3		Cc1cc([C@H]2CC[C@H](c3nnc4n3-c3ccc(Cl)cc3C3CC43)CC2)no1 (mixture of isomers)	
					< 50	O=S(=O)(c1ccc2c(c1)CCO2)N1CCC(c2nnc3n2-c2ccc(Cl)cc2CC3)CC1	inhibition (Vasopressin V1a receptor [11]; 1321N1, filed as antagonist): 43%
					< 50	O=S(=O)(c1ccccn1)N1CCC(c2nnc3n2-c2ccc(Cl)cc2CC3)CC1	inhibition (Vasopressin V1a receptor [11]; 1321N1): 19%
					0	O=c1[nH]c2cc(Cl)ccc2n2c(C3CCN(c4ccccn4)CC3)nnc12	inhibition (Vasopressin V1a receptor [11]; 1321N1): 3%
					< 50	CC(C)(C)OC(=O)NC1Cc2cc(Cl)ccc2-n2c(C3CCN(c4ccccn4)CC3)nnc21 (configuration not stated)	inhibition (Vasopressin V1a receptor [11]; 1321N1): 25%

SMILES	Ki (Vasopressin V1a receptor [1]) [nM]	microsomal CLint at 1 µM (in vitro [2]; liver microsomes) [µL/min/mg]	IC50 (Vasopressin V1a receptor [3]) [nM]	microsomal CLint at 1 µM (in vitro [4]; liver microsomes) [µL/min/mg]	microsomal CLint at 1 µM (in vitro [6]; liver microsomes) [µL/min/mg]	inhibition (Vasopressin V1a receptor [10]) [%]	further results
CN1Cc2cc(Cl)ccc2-n2c(nnc2[C@H]2CC[C@H](Oc3ccccn3)CC2)C1 [BALOVAPTAN]			3				microsomal CLint at 1 µM (in vitro [2]; microsomes): 17 µL/min/mg; microsomal CLint at 1 µM (in vitro [4]; microsomes): 22 µL/min/mg; Papp A→B at 1 µM [12]: 43 ×10⁻⁶ cm/s; microsomal CLint at 1 µM (in vitro [6]; microsomes): 0.5 µL/min/mg; efflux ratio at 1 µM (P-glycoprotein [13]): 1.1; inhibition in vivo at 30 mg/kg (Mus musculus [7]): 80%
COC(=O)C12CC1c1cc(Cl)ccc1-n1c2nnc1[C@H]1CC[C@H](Oc2ccccn2)CC1 (some centres not stated)	400					< 50	

Reference: ChEMBL document CHEMBL4665717, “New V1a receptor antagonist. Part 2. Identification and optimization of triazolobenzazepines” (Bioorg Med Chem Lett, 2020)
